MEKK2 mut-MEK5 – MEK5 binding signal on mutant MEKK2 PB1, primary screen, biochemical, multiplex bead flow cytometry, Alexa488-MEK5 | Alexa488-MEK5 binding to MEKK2 mutant | 290,000 tested, 0.35% active | percent response, % at 10 µM | AID 1530, 2009; in the data active means percent response above about 24%, passing the limit was not always enough
MEKK3 PB1 HTS – modulators of MEKK3-MEK5 PB1 binding, primary screen, biochemical, wildtype MEKK3, multiplex bead flow cytometry, Alexa488-MEK5 | Mitogen-activated protein kinase kinase kinase 3 (Homo sapiens), Q99759 | bead-based flow cytometry, Alexa488-MEK5 binding to MEKK3; actives lie on both sides; 0 = blocked by unlabeled MEK5, 100 = vehicle | binding response (% of control), % at 10 µM | 290,000 tested, 1.4% active | AID 1529, 2009;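 active means binding response more than 3 SD above or below the average of its plate-row segment, actives on both sides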;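 further: Alexa488 bead fluorescence after subtracting the streptavidin-only scavenger bead signal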
Target sequence (Q99759 whole entry, looked up): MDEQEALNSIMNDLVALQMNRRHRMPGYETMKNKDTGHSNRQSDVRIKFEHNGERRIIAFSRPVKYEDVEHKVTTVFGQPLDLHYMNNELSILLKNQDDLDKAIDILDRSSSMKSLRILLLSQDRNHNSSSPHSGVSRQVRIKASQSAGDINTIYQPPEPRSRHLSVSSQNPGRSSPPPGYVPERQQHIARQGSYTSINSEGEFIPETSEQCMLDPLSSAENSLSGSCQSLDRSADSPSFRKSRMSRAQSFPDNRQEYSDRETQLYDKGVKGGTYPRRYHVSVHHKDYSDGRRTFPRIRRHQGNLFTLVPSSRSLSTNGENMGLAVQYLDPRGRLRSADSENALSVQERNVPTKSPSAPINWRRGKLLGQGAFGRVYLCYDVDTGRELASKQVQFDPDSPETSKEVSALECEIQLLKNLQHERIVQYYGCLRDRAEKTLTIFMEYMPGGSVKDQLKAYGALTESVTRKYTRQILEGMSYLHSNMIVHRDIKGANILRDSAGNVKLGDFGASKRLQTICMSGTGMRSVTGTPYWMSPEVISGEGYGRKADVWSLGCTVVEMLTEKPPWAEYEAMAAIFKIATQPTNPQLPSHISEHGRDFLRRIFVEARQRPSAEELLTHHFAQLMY
Hep lipid drop – inhibitors of hepatocyte lipid droplet formation, primary screen, imaging, high-throughput imaging, BODIPY stain; AML12 mouse hepatocytes, oleate lipid droplets; inhibition, % at 6.5 µM; 240,000 tested, 0.4% active;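 active means lipid droplet intensity inhibited by at least 50%, with more than 500 cells counted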
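System: AML12 hepatocytes (mouse). Probe or stimulus: oleic acid at 100 µM to induce lipid droplet formation. Times: overnight treatment with compound plus oleate. Detection: Image-based BODIPY and DAPI two-channel analysis. Evaluation: percent inhibition of filter-corrected integrated lipid droplet intensity per well.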
MEKK2 WT-MEK5 – modulators of MEK5 binding to wildtype MEKK2, primary screen, biochemical, multiplex bead flow cytometry, Alexa488-MEK5; Mitogen-activated protein kinase kinase kinase 2 (Homo sapiens), Q9Y2U5; Alexa488-MEK5 binding to MEKK2 WT; actives lie on both sides; binding response (% of control), % at 10 µM; 290,000 tested, 1.1% active; AID 1531, 2009; in the data active means binding response below about 67% or above about 130%
MEKK2wt confirm – modulators of MEK5 binding to wildtype MEKK2, confirmation, biochemical, single concentration, multiplex bead flow cytometry. shares compounds with MEKK3 PB1 HTS. Alexa488-MEK5 binding to MEKK2 WT; actives lie on both sides. binding response (% of control), % at 10 µM. 5,900 tested, 2.4% active. AID 1892, 2009; in the data active means binding response below about 16% or above about 210%; inactive means in between
MEKK2mut confirm – mutant MEKK2 PB1-MEK5 binding signal retest – biochemical, single concentration, multiplex bead flow cytometry, confirmation | shares compounds with MEKK3 PB1 HTS | Alexa488-MEK5 binding to MEKK2 mutant | percent response, % at 10 µM | 5,900 tested, 2% active | AID 1893, 2009; in the data active means percent response mostly above about 71%, no sharp cut-off; inactive means mostly below about 38%;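 further: higher means compound restores mutant binding toward wildtype level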
MEKK3-MEK5 inh – MEKK3 wild-type PB1 binding to MEK5, inhibitors, confirmation, biochemical, bead multiplex flow cytometry, single concentration, wildtype; shares compounds with MEKK3 PB1 HTS; Alexa488-MEK5 binding to MEKK3; hits give low values; binding response (% of control), % at 10 µM; 5,900 tested, 1.8% active; AID 1894, 2009;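 active means binding response below 72% of control, or above a set upper limit, though filed actives all read lower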;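 further: 100% = DMSO only wells and 0% = binding blocked by excess unlabeled MEK5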
Active calls of the source: *; / = no result given; [ ] = another dose, or the depositor's remark. Most compounds without a hit are left out; they make up all but 2.6% or so of the library.

SMILES	MEKK2 mut-MEK5	MEKK3 PB1 HTS	Hep lipid drop	MEKK2 WT-MEK5	MEKK2wt confirm	MEKK2mut confirm	MEKK3-MEK5 inh
COc1ccc2c(/C=C/c3cc[n+](C)cc3)c[nH]c2c1	48*	104	16	168*	101	-1	93
CCCCCCNC(=O)N[C@@H](C(=O)NCCC[C@H]1CN2C(=NC[C@@H]2Cc2ccccc2)N1CCc1cccc(OC)c1)C(C)C	46*	109	18	201*	169	49	104
O=C(CSc1nnc(-c2cccnc2)s1)Nc1cccc(C(=O)O)c1	0	158*	2	111	98	-4	98
O=C(CN(c1cccc([N+](=O)[O-])c1)S(=O)(=O)c1ccccc1)NCc1ccccc1	-1	96	-6	96	/	/	/
O=C1NC2(CCCCC2)C(=O)N1CC(=O)N(Cc1ccccc1)c1ccccc1	7	101	20	105	/	/	/
Cc1ncc([N+](=O)[O-])n1Cc1ccccc1F	0	109	0	100	/	/	/
c1ccc2c(-c3cn4ccccc4n3)c[nH]c2c1	2	100	-6	63*[inhibitor]	115	19	108
O=C(COc1cccnc1[N+](=O)[O-])NCc1cccs1	-7	100	22	92	/	/	/
O=C1COc2ccc(C(=O)CSc3nc4ccccc4c(=O)n3-c3ccc(Cl)c(Cl)c3)cc2N1	0	136*	-10	113	37	-26	72
CC(C)CCN1CCN(Cc2coc3ccccc3c2=O)CC1CCO (configuration not stated)	4	105	14	107	/	/	/
CCN(CC(=O)Nc1ccc(Br)cc1)C(=O)Cc1cccc(F)c1	0	96	4	97	/	/	/
O=[N+]([O-])c1ccc(O)c(C=Nc2ccc3nc(-c4ccccc4)[nH]c3c2)c1	-3	93	1	93	/	/	/
Cc1ccccc1OC(C)C(=O)N1CCN(c2ccccn2)CC1 (configuration not stated)	7	102	-6	107	/	/	/
CC1(C)CC(=O)C2=C(C1)N1C(=C(C#N)C2c2ccc(Cl)cc2)N=C(N)c2ccccc21 (configuration not stated)	-14	1.0*[inhibitor]	-19	2.0*[inhibitor]	93	-3	101
CCOC(=O)c1cc(-c2ccccc2)sc1NC(=O)C(C)N1C(=O)c2ccccc2C1=O (configuration not stated)	0	136*	2	105	97	-3	106
Cc1ccc2c(c1)cc(C(=O)N[C@@H](Cc1ccccc1)C(=O)O)n2C	-2	100	6	105	/	/	/
COc1ccc(CC(=O)Oc2ccc(F)cc2)cc1	1	102	-1	105	/	/	/
COC(=O)C1=C(C(=O)OC)[C@@H]2N(C)c3ccccc3[C@@]23C[C@@H](C(=O)OC)N=C3N1	2	95	20	93	/	/	/
N#CCCNC(=O)Cn1c(COc2ccc(Cl)cc2)nc2ccccc21	1	143*	26	108	96	0	97
CCCCC(=O)NC(=S)Nc1cccc(NC(=O)c2ccccc2)c1	-15	49*[inhibitor]	3	61	96	-6	99
O=C(O)CCCC(=O)N1CCN(c2nc(-c3ccccc3Cl)c3cc(Br)ccc3n2)CC1	26*	119	-18	119	97	-7	98
COc1ccc(NC(=O)COc2ccc(C)cc2)c([N+](=O)[O-])c1	-8	91	13	95	/	/	/
COC(=O)c1ccc(-c2noc(CN(Cc3ccncc3)CC3CCCO3)n2)cc1 (configuration not stated)	-13	107	6	92	/	/	/
COc1ccc(/C=C/C(=O)N2CCN(S(=O)(=O)/C=C/c3ccccc3)CC2)cc1OC	0	145*	12	108	102	6	104
CCOC(=O)C(C(=O)OCC)c1cc(Br)c2noc3c2c1C(=O)c1ccccc1-3	-14	64*[inhibitor]	/	39*[inhibitor]	44	-25	68*
SMILES	MEKK2 mut-MEK5	MEKK3 PB1 HTS	Hep lipid drop	MEKK2 WT-MEK5	MEKK2wt confirm	MEKK2mut confirm	MEKK3-MEK5 inh
COc1ccc(Cl)cc1NC(=O)NC1CCCCC1	-13	81*[inhibitor]	1	91	93	-4	96
COc1cc(C(Nc2ccc(S(=O)(=O)N3CCC(C)CC3)cc2)C(=O)NCC2CCCO2)cc(OC)c1OC (configuration not stated)	3	109	-21	109	/	/	/
CCOC(=O)Cn1cncc1-c1ccc([N+](=O)[O-])cc1	1	103	6	101	/	/	/
CCOC(=O)c1ccc(NS(=O)C23CC4CC(CC(C4)C2)C3)cc1 (configuration not stated)	-35	97	24	-6.0*[inhibitor]	105	-1	103
O=C(Nc1ccc(C(=O)NC2CCCCC2)cc1)c1cccnc1	1	93	-20	101	/	/	/
CC(=O)N1N=C(c2ccco2)CC1c1ccc(Br)cc1 (configuration not stated)	-1	99	10	108	/	/	/
COC(=O)c1cc(NC(=O)Cc2cc(OC)c(OC)c(OC)c2)cc(C(=O)OC)c1	0	108	-2	105	/	/	/
Cc1ccc(S(=O)(=O)N[C@@H](C)C(=O)N2CCC(C(=O)N[C@@H](Cc3ccccc3)C(=O)O)CC2)cc1	-4	101	22	100	/	/	/
Cc1cc(C)cc(NC(=O)Nc2ccc(-n3ccc(C(F)(F)F)n3)cc2)c1	-35	71	-14	97	/	/	/
Cn1c(=O)c2cc(S(=O)(=O)NC(Cc3ccccc3)C(=O)NCC3CCCO3)ccc2n(C)c1=O (configuration not stated)	4	138*	7	123	96	-4	97
COC(=O)c1ccccc1NC(=S)N(Cc1ccc2c(c1)OCO2)Cc1cc2cccc(C)c2[nH]c1=O	17	106	-4	101	/	/	/
COc1ccc(CCNS(=O)(=O)CC23CCC(CC2=O)C3(C)C)cc1OC (configuration not stated)	29*	114	-2	118	101	0	103
CC1(C)Cc2cccc(OCC(=O)Nc3cccnc3)c2O1	9	130*	/	122	98	-4	99
C[C@H]1CCC[C@@]2(O[C@H](CCO)C[C@@H](O)[C@@H]2O)O1	5	105	/	107	/	/	/
COc1ccc(-c2cc(C(F)(F)F)nc(-n3ccnc3C)n2)cc1	-3	91	-7	93	/	/	/

Screening results as filed in PubChem BioAssay.
